We go through one compound from ChEMBL document CHEMBL5678802, “Small-molecule p21-activated kinase inhibitor PF-3758309 is a potent inhibitor of oncogenic signaling and tumor growth” (Proc Natl Acad Sci U S A, 2010).

Active and inactive are the calls of the source. No cut-off for these calls is given here.

The target in assay [1] is Serine/threonine-protein kinase PAK 6 (Homo sapiens, UniProt Q9NQU5). The assay is described as follows: Inhibition of PAK6 (unknown origin) using EVPRRKSLVGTPYWM peptide as substrate assessed as inhibition constant in presence of ATP by biochemical assay. An outline of the steps:
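PAK6 kinase domain activity coupled to NADH oxidation via pyruvate kinase/lactate dehydrogenase (2 mM phosphoenolpyruvate, 0.33 mM NADH, 15 units/mL each PK and LDH) in 50 mM Hepes pH 7.5, 1 mM DTT, 5 mM MgCl2, 0.5 mM peptide 7, 0.072 mM ATP. Initial rates by linear least-squares regression; Ki from competitive or tight-binding inhibition fits.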

A further assay has as its system NCI-H716. As to the kind of experiment: Antiproliferative activity against human NCI-H716 cells assessed as inhibition of cell proliferation incubated for 3 days by CellTiter-Glo Luminescent Cell Viability Assay. To be noted: NCI-H716, 72 h. Format: functional, cell-based. An outline of the steps:
(§1)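 Cells of each line were plated in 384-well plates on day 1 and exposed to compound from day 2 for 3 days. On day 5 all medium was aspirated. Viable cell number was read by CellTiter-Glo luminescence, which quantifies cellular ATP.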

The next assay relates to NCI-H1734. As to the kind of experiment: Antiproliferative activity against human NCI-H1734 cells assessed as inhibition of cell proliferation incubated for 3 days by CellTiter-Glo Luminescent Cell Viability Assay. Format: functional, cell-based. To be noted: NCI-H1734, 72 h. An outline of the steps:
as §1

The test system of a further assay is NCI-H2087. The assay is described as follows: Antiproliferative activity against human NCI-H2087 cells assessed as inhibition of cell proliferation incubated for 3 days by CellTiter-Glo Luminescent Cell Viability Assay. Format: functional, cell-based. To be noted: NCI-H2087, 72 h. The gist of the method:
as §1

Another assay has as its system NCI-H441. As to the kind of experiment: Antiproliferative activity against human NCI-H441 cells assessed as inhibition of cell proliferation incubated for 3 days by CellTiter-Glo Luminescent Cell Viability Assay. Format: functional, cell-based. To be noted: NCI-H441, 72 h. The gist of the method: as §1
The subject of the next assay is NCI-H1651. The assay is described as follows: Antiproliferative activity against human NCI-H1651 cells assessed as inhibition of cell proliferation incubated for 3 days by CellTiter-Glo Luminescent Cell Viability Assay. Format: functional, cell-based. To be noted: NCI-H1651, 72 h. The gist of the method:
(§2)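 Cancer cell lines seeded in 384-well plates on day 1; compound added on day 2 and left for 3 days. On day 5 all medium was aspirated, and viable cells were quantified by CellTiter-Glo luminescence, which measures cellular ATP. Dose-dependent effects on proliferation were determined.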

The subject of a further assay is PANC-08-13. The assay is described as follows: Antiproliferative activity against human PANC-08-13 cells assessed as inhibition of cell proliferation incubated for 3 days by CellTiter-Glo Luminescent Cell Viability Assay. Format: functional, cell-based. To be noted: PANC-08-13, 72 h. The gist of the method: as §1
The test system of a further assay is HuP-T4. As to the kind of experiment: Antiproliferative activity against human HuP-T4 cells assessed as inhibition of cell proliferation incubated for 3 days by CellTiter-Glo Luminescent Cell Viability Assay. To be noted: HuP-T4, 72 h. Format: functional, cell-based. The gist of the method: as §2
A further assay concerns CAPAN-1. The assay is described as follows: Antiproliferative activity against human CAPAN-1 cells assessed as inhibition of cell proliferation incubated for 3 days by CellTiter-Glo Luminescent Cell Viability Assay. Format: functional, cell-based. To be noted: CAPAN-1, 72 h. The gist of the method:
as §2

In another assay the test system is ASPC1. The assay is described as follows: Antiproliferative activity against human ASPC1 cells assessed as inhibition of cell proliferation incubated for 3 days by CellTiter-Glo Luminescent Cell Viability Assay. Format: functional, cell-based. To be noted: ASPC1, 72 h. The gist of the method:
as §2

A further assay deals with NCI-H1299. As to the kind of experiment: Inhibition of anchorage independent cell growth in human NCI-H1299 cells incubated for 6 days by Alamar blue reagent based fluorescence plate reader analysis. Format: functional. To be noted: NCI-H1299, 144 h.
Another assay has as its system NCI-H1573. The assay is described as follows: Inhibition of anchorage independent cell growth in human NCI-H1573 cells incubated for 6 days by Alamar blue reagent based fluorescence plate reader analysis. Format: functional. To be noted: NCI-H1573, 144 h.
In another assay the test system is ZR-75-1. As to the kind of experiment: Antiproliferative activity against human ZR-75-1 cells assessed as inhibition of cell proliferation incubated for 3 days by CellTiter-Glo Luminescent Cell Viability Assay. To be noted: ZR-75-1, 72 h. Format: functional, cell-based. An outline of the steps: as §1
In the next assay the test system is HCC1419. The assay is described as follows: Antiproliferative activity against human HCC1419 cells assessed as inhibition of cell proliferation incubated for 3 days by CellTiter-Glo Luminescent Cell Viability Assay. Format: functional, cell-based. To be noted: HCC1419, 72 h. An outline of the steps: as §2
Another assay deals with CAMA-1. The assay is described as follows: Antiproliferative activity against human CAMA-1 cells assessed as inhibition of cell proliferation incubated for 3 days by CellTiter-Glo Luminescent Cell Viability Assay. Format: functional, cell-based. To be noted: CAMA-1, 72 h. The gist of the method:
as §2

For assay [2], the target named is Protein kinase C theta type (Homo sapiens, UniProt Q04759). As to the kind of experiment: Inhibition of human PKCtheta in presence of ATP.
For assay [3], the target named is Protein kinase C beta type (Homo sapiens, UniProt P05771). As to the kind of experiment: Inhibition of human PKCbeta1 in presence of ATP.
Assay [4] concerns HCT-116. The assay is described as follows: Induction of cell cycle arrest in human HCT-116 cells assessed as accumulation of cells at sub G1 phase at 100 nM measured after 48 hrs by fluorescence activated cell sorter analysis (reference value: 1.84%). Format: functional.
The subject of a further assay is COLO 205. The assay is described as follows: Antitumor activity against human COLO 205 cells xenografted in nude mouse assessed as tumor growth inhibition at 20 mg/kg, po administered once daily for 9 to 18 days relative to control. Format: functional. To be noted: time 9-18 day, read-out: TGI. The gist of the method:
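Tumor cells were implanted s.c. into the right flank of female nu/nu nude mice aged 6–8 weeks. Animals were randomized into treatment groups once tumors were established (example: day 8 postimplant, about 170 mm3, animals >22 g). Compound in 0.5% methylcellulose was given by oral gavage. Tumors were measured with calipers two to three times per week.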

The test system of assay [5] is HCT-116. The assay is described as follows: Antitumor activity against human HCT-116 cells xenografted in nude mouse assessed as inhibition of [3H]FLT uptake at 25 mg/kg, po administered once a day for 2 day and measured after 2 hrs post [3H]FLT administration by scintillation counter analysis relative to control. Format: functional. To be noted: HCT-116, 48 h. The gist of the method:
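HCT116 xenograft mice (tumors 300–350 mm3, n = 5 per group) received oral vehicle or compound, with harvests on days 2, 3 and 6. Isoflurane-anesthetized mice were given [3H]FLT (15 nCi/g, i.p.) 2 h before killing. Tumor and liver were weighed, solubilized and scintillation-counted. SUV = C/(ID/W), and uptake is reported as the tumor-to-liver SUV ratio.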

Assay [6] concerns HCT-116. As to the kind of experiment: Antitumor activity against human HCT-116 cells xenografted in nude mouse assessed as reduction in Ki67 at 15 to 25 mg/kg administered orally twice daily by immunohistochemical analysis. Format: functional, organism-based. To be noted: dose 15-25 mg/kg, route po, time 3-6 day, TDE = time-dependent effect.
Assay [7] has as its system HCT-116. As to the kind of experiment: Antitumor activity against human HCT-116 cells xenografted in nude mouse assessed as reduction in STAT6 phosphorylation at Y641 residue at 15 to 150 mg/kg/day administered via pump for 18 hrs by Reverse-Phase protein array analysis. To be noted: dose 15-150 mg/kg/day. Format: functional, organism-based.
Assay [8] has as its target Serine/threonine-protein kinase PAK 4 (Homo sapiens, UniProt O96013). To be noted: dose 50.0 µM.
Another assay has as its system A549. As to the kind of experiment: cells. To be noted: Homo sapiens, A549, 144 h.

Serine/threonine-protein kinase PAK 4, sequence (O96013 whole entry, looked up): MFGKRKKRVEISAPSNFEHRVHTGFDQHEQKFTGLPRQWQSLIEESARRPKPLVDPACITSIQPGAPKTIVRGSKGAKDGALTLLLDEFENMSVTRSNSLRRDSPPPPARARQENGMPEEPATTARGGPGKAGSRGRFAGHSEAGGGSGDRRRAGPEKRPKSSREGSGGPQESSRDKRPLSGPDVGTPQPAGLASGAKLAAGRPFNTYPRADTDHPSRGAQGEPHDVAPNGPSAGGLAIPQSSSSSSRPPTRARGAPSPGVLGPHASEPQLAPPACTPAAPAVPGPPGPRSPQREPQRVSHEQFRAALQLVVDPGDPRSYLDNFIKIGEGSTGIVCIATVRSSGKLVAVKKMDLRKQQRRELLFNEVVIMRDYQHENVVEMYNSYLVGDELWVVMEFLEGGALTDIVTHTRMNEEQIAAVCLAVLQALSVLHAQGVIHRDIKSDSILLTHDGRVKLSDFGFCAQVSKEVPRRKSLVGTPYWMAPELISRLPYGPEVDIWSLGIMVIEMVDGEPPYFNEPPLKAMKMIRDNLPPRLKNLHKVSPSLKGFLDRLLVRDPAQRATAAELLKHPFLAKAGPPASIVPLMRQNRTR
Serine/threonine-protein kinase PAK 6, sequence (Q9NQU5 whole entry, the tested form may be a part): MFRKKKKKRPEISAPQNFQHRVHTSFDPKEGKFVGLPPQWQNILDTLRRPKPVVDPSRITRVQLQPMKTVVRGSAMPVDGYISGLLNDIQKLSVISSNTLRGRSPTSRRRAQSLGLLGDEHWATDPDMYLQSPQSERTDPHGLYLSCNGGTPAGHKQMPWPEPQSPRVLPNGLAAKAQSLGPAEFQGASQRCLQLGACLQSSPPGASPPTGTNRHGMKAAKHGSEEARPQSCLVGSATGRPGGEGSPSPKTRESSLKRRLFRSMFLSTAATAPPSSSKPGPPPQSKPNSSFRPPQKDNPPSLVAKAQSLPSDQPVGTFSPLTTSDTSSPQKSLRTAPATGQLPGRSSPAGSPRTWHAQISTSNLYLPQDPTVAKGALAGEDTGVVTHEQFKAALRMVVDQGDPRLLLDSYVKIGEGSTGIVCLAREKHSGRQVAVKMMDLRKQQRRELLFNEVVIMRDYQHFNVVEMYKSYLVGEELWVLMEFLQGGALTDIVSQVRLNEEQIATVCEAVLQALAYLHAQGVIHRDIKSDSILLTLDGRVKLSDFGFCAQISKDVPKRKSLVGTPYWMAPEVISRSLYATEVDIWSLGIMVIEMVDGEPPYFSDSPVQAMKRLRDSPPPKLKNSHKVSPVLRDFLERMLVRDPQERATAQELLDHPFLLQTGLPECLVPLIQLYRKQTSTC
Protein kinase C theta type, sequence (Q04759 whole entry): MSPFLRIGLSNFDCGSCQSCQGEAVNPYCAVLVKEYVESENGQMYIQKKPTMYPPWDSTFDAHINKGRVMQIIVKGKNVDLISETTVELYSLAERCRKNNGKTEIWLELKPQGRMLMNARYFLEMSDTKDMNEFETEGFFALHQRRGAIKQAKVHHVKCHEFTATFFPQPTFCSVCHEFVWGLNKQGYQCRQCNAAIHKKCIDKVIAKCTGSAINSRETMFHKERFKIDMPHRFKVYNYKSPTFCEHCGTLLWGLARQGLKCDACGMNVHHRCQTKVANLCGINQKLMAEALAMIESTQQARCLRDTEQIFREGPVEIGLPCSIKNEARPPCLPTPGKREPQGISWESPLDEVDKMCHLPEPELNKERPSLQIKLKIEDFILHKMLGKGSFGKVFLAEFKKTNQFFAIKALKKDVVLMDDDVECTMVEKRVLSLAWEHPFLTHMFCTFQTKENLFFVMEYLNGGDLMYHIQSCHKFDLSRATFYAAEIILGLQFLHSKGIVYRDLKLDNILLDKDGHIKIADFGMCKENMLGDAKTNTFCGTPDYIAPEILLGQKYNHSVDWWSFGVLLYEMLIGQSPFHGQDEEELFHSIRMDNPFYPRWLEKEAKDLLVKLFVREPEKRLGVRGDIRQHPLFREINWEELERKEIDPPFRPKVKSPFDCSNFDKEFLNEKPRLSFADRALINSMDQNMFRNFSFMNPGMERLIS
Protein kinase C beta type, sequence (P05771 whole entry): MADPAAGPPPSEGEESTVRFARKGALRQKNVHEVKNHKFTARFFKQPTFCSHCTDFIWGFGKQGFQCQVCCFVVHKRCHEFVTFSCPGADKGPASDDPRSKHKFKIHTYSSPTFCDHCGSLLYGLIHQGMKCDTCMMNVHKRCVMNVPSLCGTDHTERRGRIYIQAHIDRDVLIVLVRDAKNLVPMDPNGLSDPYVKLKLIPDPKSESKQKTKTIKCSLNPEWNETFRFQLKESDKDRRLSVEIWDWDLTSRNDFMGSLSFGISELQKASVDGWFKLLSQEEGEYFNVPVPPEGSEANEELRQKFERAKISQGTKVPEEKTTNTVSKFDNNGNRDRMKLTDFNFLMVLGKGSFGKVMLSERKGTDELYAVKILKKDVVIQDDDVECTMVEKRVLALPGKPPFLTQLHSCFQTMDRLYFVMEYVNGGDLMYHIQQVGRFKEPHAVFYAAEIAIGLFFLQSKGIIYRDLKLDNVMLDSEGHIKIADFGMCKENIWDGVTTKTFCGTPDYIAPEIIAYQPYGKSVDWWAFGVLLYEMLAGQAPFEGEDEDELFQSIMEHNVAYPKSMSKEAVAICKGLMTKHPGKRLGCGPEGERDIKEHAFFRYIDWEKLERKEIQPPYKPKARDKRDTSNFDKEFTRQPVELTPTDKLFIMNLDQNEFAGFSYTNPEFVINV

Consider `Cc1nc(Nc2n[nH]c3c2CN(C(=O)N[C@H](CN(C)C)c2ccccc2)C3(C)C)c2sccc2n1` [PF-03758309], for which, in [1], the inhibition constant Ki worked out at 17.1 nM. The IC50 was 11 nM in the assay on NCI-H716; 4.1 nM in the assay with NCI-H1734; 4.3 nM in the assay on NCI-H2087; 9.2 nM with NCI-H441; 20 nM in the assay with NCI-H1651; 12 nM in the assay with PANC-08-13. Besides, the IC50 in the assay with HuP-T4 came to 231 nM; with CAPAN-1, 1100 nM; with ASPC1 it was 1800 nM; with NCI-H1299 it was 7 nM; with NCI-H1573 it was 2.37 nM; with ZR-75-1, 0.49 nM. Further, the IC50 in the assay on HCC1419 amounted to 0.79 nM; in the assay with CAMA-1, 2.7 nM; in [2], 28 nM; in assay [3], 280 nM; in the assay on A549, 27.4 nM. Further, the Activity in the assay with HCT-116 [4] is 12.43%; in the assay on HCT-116 [6], “Tde”. Also, the inhibition in vivo at 20 mg/kg in the assay on COLO 205 turned out to be 106%. For the same compound, the inhibition in vivo at 25 mg/kg in the assay on HCT-116 [5] is 35.3%. Moreover, the result with HCT-116 [7] was Active. The compound also had a deltaH in assay [8] of -5 kcal/mol.
